T cruzi growth-1 = blocks T. cruzi growth in NIH3T3 culture; 5.9% of 77,000 active; T. cruzi beta-gal in NIH3T3, GalScreen luminescence, 90 h; inhibition, % at 8.34 µM;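 active = mean inhibition above about 93%, with at least 55% of replicates each passing it, limit read from the data, passing the limit was not always enough; inconclusive = only one of those two conditions holds; inactive = neither condition holds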
IDH1 R132H inh = inhibitors of human IDH1 R132H | 0.18% of 70,000 active | O75874 | AID 624101 | inhibition, % at 10 µM | IDH1 R132H reductase, diaphorase/resazurin fluorescence, 60 min; in the data active = inhibition above about 34%; inconclusive = no clear call, values can overlap the other calls; inactive = below about 11%
Target sequence (O75874 whole entry R132H): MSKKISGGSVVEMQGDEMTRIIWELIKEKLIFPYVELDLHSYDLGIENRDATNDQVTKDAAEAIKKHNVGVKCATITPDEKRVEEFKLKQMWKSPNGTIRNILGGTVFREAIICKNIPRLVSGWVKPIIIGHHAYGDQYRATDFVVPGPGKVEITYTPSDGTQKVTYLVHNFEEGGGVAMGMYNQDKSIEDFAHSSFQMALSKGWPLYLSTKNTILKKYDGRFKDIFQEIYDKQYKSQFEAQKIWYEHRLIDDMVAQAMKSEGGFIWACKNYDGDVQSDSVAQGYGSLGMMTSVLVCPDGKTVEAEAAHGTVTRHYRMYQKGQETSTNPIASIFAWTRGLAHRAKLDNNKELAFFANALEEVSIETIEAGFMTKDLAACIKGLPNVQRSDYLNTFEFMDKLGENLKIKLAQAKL
GASC1 inh = inhibitors of human demethylase GASC-1 KDM4C. Q9H3R0. GST-KDM4C 2-372, H3K9me3 peptide, LANCE TR-FRET. inhibition, % at 12.5 µM. 0.15% of 96,000 active;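 active = mean replicate inhibition above about 25%, with at least 55% of replicates also reaching it, limit read from the data, passing the limit was not always enough; inconclusive = only one of those two conditions met; inactive = neither condition met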
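Test system: N-terminal GST-fused human GASC-1 (KDM4C) fragment, residues 2-372; quantity: GASC-1 enzyme at 10 nM final in reaction; dosing: single dose; schedule: 30 min demethylation and 1 h detection at room temperature; signal: LANCE TR-FRET, excitation 340 nm, emissions 618 and 671 nm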
T cruzi growth-2 = inhibitors of T. cruzi proliferation; shares compounds with T cruzi growth-1; AID 651739; 72% of 5,600 active; inhibition, % at 8.35 µM; T. cruzi beta-gal in NIH3T3, GalScreen luminescence, 90 h;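 active = mean replicate inhibition above about 95% and at least 55% of replicates individually reaching it, limit read from the data; inconclusive = only one of the two criteria is met; inactive = neither criterion is met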
T cruzi growth-3 = blocks T. cruzi growth in NIH3T3 host cells; shares compounds with T cruzi growth-1; T. cruzi beta-gal in NIH3T3, GalScreen luminescence, 90 h; inhibition, % at 2.09 µM; 21% of 5,600 active;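 active = mean inhibition above about 95%, with at least 55% of replicates also reaching it, limit read from the data; inconclusive = meets just one of the two conditions; inactive = meets neither condition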
3T3 cytotox = cytotoxicity in mouse NIH/3T3 fibroblasts; 14% of 5,600 active; cytotoxicity (signal decrease), % at 8.35 µM; shares compounds with T cruzi growth-1; AID 651742; NIH/3T3 viability, CellTiter-Glo ATP luminescence, 90 h;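 active = mean signal decrease across replicates above about 35% based on untreated-well scatter, with enough replicates individually passing, limit read from the data; inconclusive = no rule stated though some were filed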
NIH3T3 tox 2 = kills mouse NIH/3T3 fibroblasts | AID 651744 | NIH/3T3 viability, CellTiter-Glo ATP luminescence, 90 h | 56% of 5,600 active | shares compounds with T cruzi growth-1 | inhibition, % at 24.9 µM;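 active = mean loss of cell viability signal at or above a set limit, and enough replicates individually reaching it; inconclusive = meets only the mean limit or only the replicate share; inactive = meets neither condition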
Hits are given with their value; n = inactive; u = inconclusive; x = no result given; ! = not active in a repeat. This excerpt belongs to a sample that is enriched for hits.

SMILES	T cruzi growth-1	IDH1 R132H inh	GASC1 inh	T cruzi growth-2	T cruzi growth-3	3T3 cytotox	NIH3T3 tox 2
C[C@H]1CN([C@@H](C)CO)S(=O)(=O)c2ccc(-c3ccc(F)cc3)cc2O[C@H]1CN(C)C(=O)Nc1ccccc1F	u	x	n	110	n	56	55
CO[C@@H]1CN(C)C(=O)c2ccc(NC(=O)NC(C)C)cc2OC[C@@H](C)N(Cc2ccccn2)C[C@@H]1C	n	n	n	x	x	x	x
C[C@@H]1CN([C@H](C)CO)C(=O)Cc2cc(NC(=O)Nc3cccc4ccccc34)ccc2O[C@@H]1CN(C)Cc1ccc(Cl)c(Cl)c1	u	x	n	108	107	44	n
Cc1ccccc1-c1ccc([C@@H]2[C@@H](CO)N3CCCCN(C(=O)Nc4ccccc4)C[C@@H]23)cc1	n	x	n	x	x	x	x
CO[C@@H]1CN(C)C(=O)c2cc(NC(=O)Nc3ccccc3F)ccc2OC[C@@H](C)N(Cc2ccccc2F)C[C@H]1C	n	n	n	x	x	x	x
CN(C)CC#Cc1ccc([C@@H]2[C@H](CO)N3CCCCN(S(=O)(=O)c4ccccc4)C[C@@H]23)cc1	n	x	n	x	x	x	x
CO[C@@H]1CN(C)C(=O)c2ccc(NS(=O)(=O)CC(F)(F)F)cc2OC[C@H](C)NC[C@H]1C	n	n	n	x	x	x	x
Cc1noc(C)c1S(=O)(=O)Nc1ccc2c(c1)C(=O)N([C@H](C)CO)C[C@H](C)[C@H](CN(C)CC1CC1)OCCCC[C@@H](C)O2	n	n	n	x	x	x	x
C[C@H](CO)N1C[C@H](C)[C@H](CN(C)Cc2ccccc2)Oc2cc(-c3ccncc3)ccc2S1(=O)=O	n	x	n	x	x	x	x
C[C@@H]1CN([C@H](C)CO)C(=O)c2cc(NC(=O)NC3CCCCC3)ccc2O[C@@H](C)CCCCO[C@H]1CN(C)C(=O)Nc1ccc2c(c1)OCO2	n	n	n	x	x	x	x
COc1ccccc1C#Cc1ccc([C@H]2[C@@H](CO)N3CCCCN(C(=O)C4CCC4)C[C@H]23)cc1	n	x	n	x	x	x	x
CCCC#Cc1ccc2c(c1)O[C@@H](CN(C)C(=O)CC1CC1)[C@@H](C)CN([C@H](C)CO)S2(=O)=O	n	n	n	x	x	x	x
O=C(C[C@H]1CC[C@H]2[C@@H](COC[C@H](O)CN2S(=O)(=O)c2cccc(Cl)c2)O1)Nc1ccc(-c2ccccc2)cc1	n	x	n	x	x	x	x
C[C@@H]1CN([C@@H](C)CO)C(=O)Cc2cc(NS(C)(=O)=O)ccc2O[C@H]1CN(C)Cc1ccc(-c2ccccc2)cc1	n	n	n	x	x	x	x
CCN1[C@@H]2c3ccc(-c4cccnc4)c(=O)n3C[C@H]1[C@H](CO)[C@H]2C(=O)NCc1ccccc1	n	x	n	x	x	x	x
C[C@H]1CN([C@@H](C)CO)C(=O)c2cc(C#CC3CCCCC3)cnc2O[C@@H]1CN(C)S(=O)(=O)c1ccc(F)cc1	108.4	n	n	99.7	n	n	94.6
CCC(=O)N(C)C[C@@H]1Oc2cc(C#CC3CCCCC3)ccc2S(=O)(=O)N([C@@H](C)CO)C[C@@H]1C	u	x	n	100	n	n	106
COc1ccccc1CN1C[C@@H](C)[C@H](OC)CN(C)C(=O)c2cc(NC(=O)Nc3ccccc3OC)ccc2OC[C@H]1C	n	n	n	x	x	x	x
COCC(=O)Nc1ccc2c(c1)C(=O)N(C)[C@@H]1CC[C@H](CC(=O)NCc3ccccc3Cl)O[C@H]1CO2	n	x	n	x	x	x	x
O=C(c1cccc(F)c1)N1CC[C@@H]2[C@H]1c1cc(C#Cc3cccc(F)c3)ccc1N[C@@H]2CO	102.9	x	n	104.2	n	n	106.0
CC(=O)N1[C@@H]2Cn3c(ccc(/C=C/c4ccccc4)c3=O)[C@H]1[C@@H](C(=O)N1CCOCC1)[C@@H]2CO	x	x	n	x	x	x	x
C[C@@H]1CN([C@H](C)CO)S(=O)(=O)c2ccc(C#Cc3cccc(F)c3)cc2O[C@H]1CN(C)S(=O)(=O)c1cn(C)cn1	n	n	n	x	x	x	x
CO[C@@H]1CN(C)C(=O)c2ccc(NS(=O)(=O)c3ccc(C)cc3)cc2OC[C@@H](C)N(Cc2nccs2)C[C@@H]1C	n	n	n	x	x	x	x
Cc1ccccc1S(=O)(=O)N1CC[C@H]2[C@H](CO)Nc3ccc(-c4ccc(F)cc4)cc3[C@H]21	n	x	n	x	x	x	x
C[C@@H]1CCCCO[C@H](CN(C)S(=O)(=O)c2ccc(Cl)cc2)[C@H](C)CN([C@H](C)CO)C(=O)c2cc(NC(=O)C3CCCCC3)ccc2O1	110	n	n	101	108	n	n
SMILES	T cruzi growth-1	IDH1 R132H inh	GASC1 inh	T cruzi growth-2	T cruzi growth-3	3T3 cytotox	NIH3T3 tox 2
C[C@@H]1CN([C@@H](C)CO)S(=O)(=O)c2ccc(Br)cc2O[C@H]1CN(C)Cc1ccccc1	99	n	n	n	n	n	104
C[C@H](CO)N1C[C@H](C)[C@H](CN(C)Cc2ccc3c(c2)OCO3)Oc2ccc(NC(=O)Cc3ccccc3)cc2CC1=O	106	n	n	n	n	n	n
C[C@@H]1CCCCO[C@@H](CN(C)C(=O)C2CCCCC2)[C@@H](C)CN([C@@H](C)CO)C(=O)c2cc(N(C)C)ccc2O1	n	x	n	x	x	x	x
C[C@H](CO)N1C[C@H](C)[C@H](CN(C)Cc2ccccc2)Oc2cc(Br)ccc2S1(=O)=O	n	n	n	x	x	x	x
C[C@@H]1CN([C@@H](C)CO)C(=O)Cc2cc(NS(=O)(=O)c3ccccc3)ccc2O[C@H]1CN(C)C(=O)Nc1ccc(F)cc1	x	n	n	x	x	x	x
C[C@H](CO)N1C[C@H](C)[C@H](CN(C)C(=O)Nc2ccc3c(c2)OCO3)Oc2cc(C3=CCCCC3)ccc2S1(=O)=O	x	n	n	x	x	x	x
CC(=O)N1CC[C@@H]2[C@@H](CO)Nc3ccc(C#Cc4cccnc4)cc3[C@@H]21	n	x	n	x	x	x	x
C[C@H](CO)N1C[C@H](C)[C@H](CN(C)S(=O)(=O)c2cn(C)cn2)Oc2cc(C#Cc3cccc(F)c3)ccc2S1(=O)=O	n	n	n	x	x	x	x
C[C@H]1CN([C@@H](C)CO)C(=O)c2cc(C#Cc3cccc(F)c3)cnc2O[C@@H]1CN(C)C(=O)C1CCC1	n	n	n	x	x	x	x
C[C@H](CO)N1C[C@H](C)[C@H](CN(C)C(=O)CCC(F)(F)F)OCCCC[C@H](C)Oc2ccc(NS(=O)(=O)c3ccc(Cl)cc3)cc2C1=O	103	x	n	109	n	n	n
COc1ccc(S(=O)(=O)Nc2ccc3c(c2)CC(=O)N([C@H](C)CO)C[C@@H](C)[C@H](CN(C)C(=O)Nc2ccc4c(c2)OCO4)O3)cc1	n	n	n	x	x	x	x
CCc1csc(N2[C@@H](C#N)[C@@H](c3ccc(C#Cc4ccc(F)cc4)cc3)[C@@H]2CO)n1	n	x	n	x	x	x	x
C[C@H](CO)N1C[C@H](C)[C@H](CN(C)C(=O)c2ccccn2)Oc2cc(C#Cc3ccc(F)cc3)ccc2S1(=O)=O	119!	x	n	99	n	n	n
COc1ccccc1C#Cc1ccc2c(c1)[C@@H]1[C@@H](CCN1C(=O)c1ccccc1)[C@@H](CO)N2	104.1	x	n	105.6	n	n	n
CCC(=O)N1C[C@@H](C)[C@H](OC)CN(C)C(=O)c2cc(NC(=O)c3ccccc3)ccc2OC[C@@H]1C	n	n	n	x	x	x	x
